Measurements: ChEMBL document CHEMBL3414517, “Synthesis and structure-activity relationship study of a new series of selective σ(1) receptor ligands for the treatment of pain: 4-aminotriazoles” (J Med Chem, 2015)
Values after ≈ are worked out from the molar mass of the structure shown. One block for each compound: values may come before it.

Columns and labels:
Cavia porcellus = organism: Cavia porcellus; experiment: Displacement of [3H]-DTG from sigma 2 receptor in guinea pig brain membrane at 1 uM after 120 mins by liquid scintillation counting; assay type: cell membranes
Method in brief: (§1)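 Guinea pig brain membranes (200 μg) with 10 nM [³H]-DTG in 50 mM Tris-HCl pH 8, σ1R masked by 400 nM (+)-SKF10047; 25 °C, 120 min; 10 μM haloperidol for non-specific binding. Filtered, washed 3× ice-cold 50 mM Tris-HCl pH 7.4, scintillation counted.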

[1] = Displacement of [3H]-DTG from sigma 2 receptor in guinea pig brain membrane after 120 mins by liquid scintillation counting; assay type: cell membranes, Cavia porcellus; method in brief: as §1
[2] = target: Voltage-gated inwardly rectifying potassium channel KCNH2 (Homo sapiens, UniProt Q12809)
Sequence of Voltage-gated inwardly rectifying potassium channel KCNH2 (Q12809 whole entry): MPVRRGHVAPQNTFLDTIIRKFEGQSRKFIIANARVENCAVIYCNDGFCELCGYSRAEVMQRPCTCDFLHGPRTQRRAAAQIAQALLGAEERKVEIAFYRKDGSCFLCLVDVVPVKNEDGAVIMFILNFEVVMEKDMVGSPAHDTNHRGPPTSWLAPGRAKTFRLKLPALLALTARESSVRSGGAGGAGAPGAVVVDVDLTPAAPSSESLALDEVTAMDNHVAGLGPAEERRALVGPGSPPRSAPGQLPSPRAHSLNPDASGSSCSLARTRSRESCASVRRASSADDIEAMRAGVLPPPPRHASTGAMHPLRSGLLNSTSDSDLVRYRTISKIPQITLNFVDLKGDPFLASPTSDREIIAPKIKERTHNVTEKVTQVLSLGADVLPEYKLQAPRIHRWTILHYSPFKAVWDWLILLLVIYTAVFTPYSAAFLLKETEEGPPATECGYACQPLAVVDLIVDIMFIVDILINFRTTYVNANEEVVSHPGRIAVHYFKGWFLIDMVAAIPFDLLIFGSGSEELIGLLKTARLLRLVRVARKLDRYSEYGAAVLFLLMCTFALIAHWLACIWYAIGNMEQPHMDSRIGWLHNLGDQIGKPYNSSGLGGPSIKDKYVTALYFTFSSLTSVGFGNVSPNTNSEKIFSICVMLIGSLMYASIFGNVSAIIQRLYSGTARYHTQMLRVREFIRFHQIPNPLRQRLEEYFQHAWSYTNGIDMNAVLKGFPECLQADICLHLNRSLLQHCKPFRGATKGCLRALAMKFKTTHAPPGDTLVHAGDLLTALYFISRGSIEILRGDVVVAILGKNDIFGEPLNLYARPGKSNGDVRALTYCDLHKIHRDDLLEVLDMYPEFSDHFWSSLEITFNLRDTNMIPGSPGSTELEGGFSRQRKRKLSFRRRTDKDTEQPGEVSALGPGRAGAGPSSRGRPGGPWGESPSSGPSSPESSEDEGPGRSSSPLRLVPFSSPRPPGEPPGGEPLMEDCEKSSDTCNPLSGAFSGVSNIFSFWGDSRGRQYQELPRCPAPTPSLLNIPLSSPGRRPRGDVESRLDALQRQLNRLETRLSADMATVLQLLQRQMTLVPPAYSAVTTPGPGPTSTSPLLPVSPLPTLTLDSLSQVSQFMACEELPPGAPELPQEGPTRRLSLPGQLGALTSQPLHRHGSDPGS

[3] = Intrinsic clearance in human liver microsomes assessed as per mg of protein at 10 uM; assay type: ADME; settings: read-out: CLH
[4] = Apparent permeability across human Caco2 cells at 10 uM after 2 hrs; assay type: ADME, cell-based; settings: Caco-2
Mus musculus [5] = experiment: Antinociceptive activity in CD1 mouse assessed as reduction in capsaicin-induced mechanical hypersensitivity measured as latency time to paw withdrawal response to upward pressure at 80 mg/kg, po administered 30 mins prior to capsaicin-challenge measured after 45 mins of treatment by von Frey filament test; assay type: functional
Method in brief: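 Female CD1 mice habituated 2 h on mesh platform; vehicle 0.5% HPMC or compound p.o. (10 mL/kg) 30 min before i.pl. capsaicin (1 μg in 20 μL 1% DMSO). 15 min after capsaicin, dynamic plantar aesthesiometer filament (0.5 g) applied ≥5 mm from site, 3 trials averaged, 50 s cut-off; n = 8–26. % reduction of hypersensitivity = (LTD−LTV)/(CT−LTV)×100.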

Mus musculus [6] = experiment: Antinociceptive activity in CD1 mouse sciatic nerve injury-induced neuropathic pain model assessed as reduction in mechanical hypersensitivity measured as hind paw withdrawal response at 80 mg/kg, po treated 30 mins before test by von Frey filament test; assay type: functional
Method in brief: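 Male CD1 mice with partial sciatic nerve ligation; habituation 4 days, 2 baseline days, allodynia checked days 5 and 8 (vehicle on day 8). Compound given p.o. (10 mL/kg) on day 15, 30 min before von Frey testing; n = 7–8/group, two independent experiments. Effect referenced to day-8 vehicle threshold and pre-surgery baseline.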

Mus musculus [7] = experiment: Antinociceptive activity against formalin-induced pain in CD1 mouse assessed as reduction in mean licking and biting time at 40 mg/kg, ip administered 30 mins before fomalin injection measured during second phase of 15 to 30 mins after formalin challenge; assay type: functional; settings: route intraperitoneal
Method in brief: (§2)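 Male CD1 mice, 6–8 weeks; 20 μL of 2.5% formalin (0.92% formaldehyde) injected i.pl. into right hind paw midplantar surface. Vehicle 0.5% HPMC or compound given i.p. or p.o. (10 mL/kg) 30 min before formalin; n = 7–8/group. Licking/biting time scored 15–30 min post-injection (phase II), blind; % antinociception derived relative to vehicle group.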

[8] = Thermodynamic solubility of the compound in phosphate buffer at pH 7.4; assay type: physicochemical; settings: read-out: Therm_solubility
Method in brief: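 Thermodynamic solubility measured from solid compound in phosphate buffer, pH 7.4, quantified by HPLC.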

[9] = Lipophilicity, log P of the compound; assay type: physicochemical; settings: octanol/water
Method in brief: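 clogP calculated with ChemDraw Ultra 10.0.3.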

[10] = Dissociation constant, pKa of the compound; assay type: physicochemical
Method in brief: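 pKa calculated in silico with ACDLABS 9.0.3.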

Mus musculus [11] = experiment: Antinociceptive activity against formalin-induced pain in CD1 mouse assessed as reduction in mean licking and biting time at 80 mg/kg, po administered 30 mins before fomalin injection measured during second phase of 15 to 30 mins after formalin challenge; assay type: functional; method in brief: as §2
[12] = target: Sigma non-opioid intracellular receptor 1 (Homo sapiens, UniProt Q99720); experiment: Displacement of [3H](+)-pentazocine from human sigma 1 receptor transfected in HEK293 cells after 120 mins by liquid scintillation counting; assay type: cell-based
Sequence of Sigma non-opioid intracellular receptor 1 (Q99720 whole entry): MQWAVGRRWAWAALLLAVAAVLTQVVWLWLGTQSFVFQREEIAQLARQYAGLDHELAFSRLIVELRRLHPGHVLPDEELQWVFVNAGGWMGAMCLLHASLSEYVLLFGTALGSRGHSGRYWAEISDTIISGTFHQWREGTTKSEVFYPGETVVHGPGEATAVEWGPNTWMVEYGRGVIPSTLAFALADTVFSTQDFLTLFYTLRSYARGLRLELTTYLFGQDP

SMILES: Fc1cccc(-n2cc(NCCN3CCN(C4CCCCC4)CC3)nn2)c1
inhibition (Cavia porcellus): 74%

SMILES: Fc1ccc(Cn2cc(NCCN3CCC(F)(F)CC3)nn2)cc1
Ki [1]: > 10000 nM

SMILES: Fc1cccc(-n2cc(NCCN3CCCCC3)nn2)c1
inhibition (Cavia porcellus): 59%
IC50 [2]: 5200 nM

SMILES: c1ccc(Cn2cc(NCCN3CCCCCC3)nn2)cc1
inhibition (Cavia porcellus): 75%

SMILES: Fc1ccc(Cn2cc(NCCN3CCOCC3)nn2)cc1
Ki [12]: 662 nM

SMILES: Fc1ccc(-n2cc(NCCN3CCCCC3)nn2)cc1
inhibition (Cavia porcellus): 54%

SMILES: Fc1cccc(Cn2cc(NCCN3CCCCC3)nn2)c1
inhibition (Cavia porcellus): 43%
IC50 [2]: > 10000 nM

SMILES: Clc1ccc(-n2cc(NCCN3CCCCC3)nn2)cc1
inhibition (Cavia porcellus): 65%
IC50 [2]: 3100 nM

SMILES: CCN(CC)CCNc1cn(Cc2ccccc2)nn1
Ki [12]: 701 nM

SMILES: c1c(NCCN2CCOCC2)nnn1C12CC3CC(CC(C3)C1)C2
IC50 [2]: > 10000 nM

SMILES: Fc1ccc(-n2cc(NCCN3CCCCC3)nn2)cc1F
inhibition (Cavia porcellus): 65%
IC50 [2]: 2200 nM

SMILES: Fc1cccc(-n2cc(NCCN3CCCCCC3)nn2)c1
inhibition (Cavia porcellus): 86%

SMILES: Cc1cc(OCCN2CCOCC2)nn1-c1ccc2ccccc2c1
Ki [1]: > 1000 nM
microsomal CLint at 10 µM [3]: 3 µL/min/mg
inhibition in vivo at 80 mg/kg (Mus musculus [5]): 48%
inhibition in vivo at 80 mg/kg (Mus musculus [6]): 62%
inhibition in vivo at 40 mg/kg (Mus musculus [7]): 50%
inhibition in vivo at 80 mg/kg (Mus musculus [11]): 66%

SMILES: CCN(CCN1CCOCC1)c1cn(C23CC4CC(CC(C4)C2)C3)nn1
Ki [1]: 72 nM

SMILES: C[C@@H]1CCC[C@H](C)N1CCNc1cn(Cc2ccc(F)cc2)nn1
inhibition (Cavia porcellus): 72%

SMILES: Fc1ccc(-n2cc(NCCN3CCC(F)(F)CC3)nn2)cc1F
inhibition (Cavia porcellus): 29%
IC50 [2]: > 10000 nM

SMILES: c1c(NCCN2CCOCC2)nnn1C1CCCCC1
Ki [12]: > 1000 nM

SMILES: Clc1ccc(-n2cc(NCCN3CCCCC3)nn2)c(Cl)c1
inhibition (Cavia porcellus): 62%

SMILES: c1ccc(Cn2cc(NCCN3CCOCC3)nn2)cc1
Ki [12]: > 1000 nM

SMILES: c1ccc(Cn2cc(NCCN3CCCCC3)nn2)cc1
Ki [1]: 624 nM

SMILES: Fc1ccc(Cn2cc(NCCN3CCC(F)(F)CC3)nn2)cc1F
Ki [1]: > 10000 nM
IC50 [2]: > 10000 nM

SMILES: Fc1ccc(Cn2cc(NCCN3CCCCC3)nn2)cc1
inhibition (Cavia porcellus): 66%

SMILES: CN1CCN(CCNc2cn(Cc3ccccc3)nn2)CC1
Ki [12]: 9620 nM

SMILES: Fc1ccc(-n2cc(NCCN3CCCCC3)nn2)c(F)c1
inhibition (Cavia porcellus): 53%

SMILES: Fc1ccc(Cn2cc(NCCN3CCCCC3)nn2)cc1F
Ki [1]: 946 nM

Continued, in another order:

Ki [1]: 69 nM
SMILES: Clc1ccc(Cn2cc(NCCN3CCCCC3)nn2)cc1Cl

Ki [1]: 55 nM
SMILES: CCN(CCN1CCOCC1)c1cn(-c2ccc(Cl)c(Cl)c2)nn1

inhibition (Cavia porcellus): 47%
SMILES: Fc1cccc(-n2cc(NCCN3CCCOCC3)nn2)c1

Ki [1]: 562 nM
SMILES: Clc1ccc(-n2ccc(NCCN3CCOCC3)n2)cc1Cl

Ki [1]: > 10000 nM
microsomal CLint at 10 µM [3]: 2.9 µL/min/mg
Papp at 2 h, 10 µM [4]: 46.2 ×10⁻⁶ cm/s
solubility thermodynamic [8]: > 4000 µg/mL
logP [9]: 2.4
pKa [10]: 6.7
SMILES: Clc1ccc(Cn2cc(NCCN3CCOCC3)nn2)cc1Cl
inhibition in vivo at 80 mg/kg (Mus musculus [5]): 94%
inhibition in vivo at 80 mg/kg (Mus musculus [6]): 140%
inhibition in vivo at 40 mg/kg (Mus musculus [7]): 94%
inhibition in vivo at 80 mg/kg (Mus musculus [11]): 67%

Ki [12]: > 1000 nM
SMILES: Fc1ccc(-n2cc(NCCN3CCOCC3)nn2)cc1F

Ki [1]: 323 nM
SMILES: Clc1ccc(-n2cc(NCCN3CCCCC3)nn2)cc1Cl
IC50 [2]: 1700 nM

Ki [12]: 818 nM
SMILES: CC(=O)N1CCN(CCNc2cn(Cc3ccc(Cl)c(Cl)c3)nn2)CC1

Ki [12]: > 1000 nM
SMILES: CS(=O)(=O)N(CCN1CCOCC1)c1cn(-c2ccc(Cl)c(Cl)c2)nn1

Ki [12]: 781 nM
SMILES: Fc1cccc(-n2cc(NCCN3CCOCC3)nn2)c1

inhibition (Cavia porcellus): 66%
SMILES: Clc1ccc(Cn2cc(NCCN3CCCOCC3)nn2)cc1Cl

inhibition (Cavia porcellus): 87%
SMILES: Clc1ccc(Cn2cc(NCCN3CCCCCC3)nn2)cc1Cl

Ki [12]: 508 nM
SMILES: Clc1ccc(Cn2cc(NCCCN3CCOCC3)nn2)cc1Cl

Ki [12]: 459 nM
SMILES: CC(=O)N(CCN1CCOCC1)c1cn(Cc2ccc(Cl)c(Cl)c2)nn1

Ki [1]: > 10000 nM
microsomal CLint at 10 µM [3]: 0.8 µL/min/mg
Papp at 2 h, 10 µM [4]: 51 ×10⁻⁶ cm/s
solubility thermodynamic [8]: 170 µg/mL (≈ 497 µM)
logP [9]: 2.9
pKa [10]: 6.6
SMILES: Clc1ccc(-n2cc(NCCN3CCOCC3)nn2)cc1Cl
inhibition in vivo at 80 mg/kg (Mus musculus [5]): 68%
inhibition in vivo at 80 mg/kg (Mus musculus [6]): 56%
inhibition in vivo at 40 mg/kg (Mus musculus [7]): 95%
IC50 [2]: > 10000 nM
inhibition in vivo at 80 mg/kg (Mus musculus [11]): 62%

Ki [12]: 878 nM
SMILES: Fc1ccc(Cn2cc(NCCN3CCOCC3)nn2)cc1F

Ki [12]: 451 nM
SMILES: CCCN(CCN1CCOCC1)c1cn(-c2ccc(Cl)c(Cl)c2)nn1

Ki [12]: 388 nM
SMILES: CC(=O)N(CCN1CCOCC1)c1cn(-c2ccc(Cl)c(Cl)c2)nn1

Ki [1]: 91 nM
Ki [12]: 10 nM
SMILES: Clc1ccc(-n2ccc(NCCN3CCCCC3)n2)cc1Cl
